Assays:
[1] = target: T1, Beta-secretase 1 (Homo sapiens, UniProt P56817); assay: Inhibition of human recombinant BACE1 using [acetyl-C(W8044Eu)-EVNLDAEFK-QSY7] as substrate by TR-FRET assay
In short: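 Enzyme (6 nM) incubated with 200 nM europium-labelled TR-FRET substrate in 50 mM NaOAc, 0.005% Triton X-100, pH 4.5; inhibitors in 3.3% DMSO. Time-resolved fluorescence read at excitation 330 nm, emission 615 nm; IC50 from concentration-response curves, mean of at least 3 experiments.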

[2] = target: T1, Beta-secretase 1; assay: Inhibition of BACE1 in human SH-SY5Y cells expressing APP NFEV and wild-type alpha cleavage site assessed as generation of EV40/EV42 by electrochemiluminescence assay; assay type: cell-based
In short: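 SHSY5Y cells expressing APP NFEV with wild-type alpha-cleavage site. Compounds started at […], then 3-fold dilutions (10 points). IC50 determined against generation of sAPPb NF and EV40 and EV42 peptides. Run at Merck RL.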

[3] = target: T1, Beta-secretase 1; assay: Inhibition of BACE1 in HEK293 cells expressing APP NFEV and APP K612V mutant assessed as generation of EV40/EV42 by electrochemiluminescence assay; assay type: cell-based
In short: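 HEK293 cells carrying a proprietary APP construct with modified BACE cleavage sequence (NFEV) and K612V alpha-site mutation. Compounds started at […], then 3-fold dilutions (10 points). IC50 determined against generation of sAPPb NF and EV40 and EV42 peptides. Run at Merck RL.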

[4] = target: T1, Beta-secretase 1; assay: Selectivity ratio of IC50 for BACE1 in human SH-SY5Y cells to IC50 for BACE1 in HEK293 cells; assay type: cell-based

T1 sequence (P56817 whole entry): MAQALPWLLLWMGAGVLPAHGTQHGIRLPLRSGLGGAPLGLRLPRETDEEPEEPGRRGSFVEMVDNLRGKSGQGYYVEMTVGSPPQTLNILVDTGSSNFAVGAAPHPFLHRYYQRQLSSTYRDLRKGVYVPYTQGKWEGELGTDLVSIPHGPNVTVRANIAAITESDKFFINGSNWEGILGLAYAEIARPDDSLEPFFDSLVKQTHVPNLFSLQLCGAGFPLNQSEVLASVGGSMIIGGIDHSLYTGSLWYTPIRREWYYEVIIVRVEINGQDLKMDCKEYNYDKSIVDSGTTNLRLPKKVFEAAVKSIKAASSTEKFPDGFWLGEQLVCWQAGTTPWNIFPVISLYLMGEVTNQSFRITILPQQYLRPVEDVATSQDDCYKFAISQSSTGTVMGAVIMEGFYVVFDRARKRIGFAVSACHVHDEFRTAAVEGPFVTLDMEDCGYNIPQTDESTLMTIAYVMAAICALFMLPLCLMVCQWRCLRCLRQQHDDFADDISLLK

Row | SMILES | IC50 ([1]; read-out: IC50) [µM] | also measured
1 | CC(C)(C)OC(=O)N1CCN(c2ccc(-c3ccccc3)c3c2NC(=O)[C@H](c2ccccc2)NC3)CC1 |  | IC50 [1]: Not Active
2 | CC(C)(C)OC(=O)N(Cc1ccccc1)C[C@H](O)c1cccc(NC(=O)c2cccc3ccccc23)c1 | 4.9 | IC50 [2]: 11 µM; IC50 [3]: > 7 µM
3 | CC(C)(C)OC(=O)N(Cc1ccccc1)C[C@H](O)c1ccc(C(=O)c2ccccc2)c(NC(=O)[C@H](NC(=O)OCc2ccccc2)c2ccccc2)c1 | 18.1 | 
4 | O=C1Nc2c(N3CCNCC3)ccc(-c3ccccc3)c2C=N[C@H]1c1ccccc1 |  | IC50 [1]: Not Active
5 | CC(C)(C)OC(=O)N(Cc1ccccc1)C[C@@H](O)c1cccc(NC(=O)[C@@H](NC(=O)OCc2ccccc2)c2ccccc2)c1 | 5.2 | 
6 | CC(C)(C)OC(=O)N1CCN(c2cccc3c2NC(=O)[C@H](c2ccccc2)N=C3)CC1 |  | IC50 [1]: Not Active
7 | O=C(N[C@H](C(=O)Nc1cccc([C@@H](O)CN[C@H](CO)Cc2ccccc2)c1)c1ccccc1)OCc1ccccc1 | 7.5 | 
8 | CC(C)(C)OC(=O)N(Cc1ccccc1)C[C@@H](O)c1cccc(NC(=O)[C@H](NC(=O)OCc2ccccc2)c2ccccc2)c1 | 4.7 | IC50 [2]: > 100 µM; Ratio IC50 [4]: 10; IC50 [3]: > 10 µM
9 | CC(C)(C)OC(=O)N(Cc1ccccc1)C[C@H](O)c1ccc(C(=O)c2ccccc2)c(NC(=O)[C@@H](NC(=O)OCc2ccccc2)c2ccccc2)c1 | 14.9 | 

Second part, led by results:

Row | IC50 ([1]; read-out: IC50) [µM] | SMILES | also measured
10 | 12.8 | CC(C)(C)OC(=O)N1CCN(c2ccc(-c3ccccc3)c3c2NC(=O)[C@H](c2ccccc2)N=C3)CC1 | 
11 | 9.2 | CC(C)(C)OC(=O)N(C[C@H](O)c1cccc(NC(=O)[C@@H](NC(=O)OCc2ccccc2)c2ccccc2)c1)[C@H](CO)c1ccccc1 | 
12 | 14.8 | CC(C)(C)OC(=O)N1CCN(c2ccc(-c3ccccc3)c(C=O)c2NC(=O)[C@@H](NC(=O)OCC2c3ccccc3-c3ccccc32)c2ccccc2)CC1 | 
13 | 14.3 | CC(C)(C)OC(=O)N1CCN(c2cccc(C=O)c2NC(=O)[C@@H](NC(=O)OCc2ccccc2)c2ccccc2)CC1 | 
14 | 6.4 | CC(C)(C)OC(=O)N(C[C@H](O)c1cccc(NC(=O)[C@@H](NC(=O)OCc2ccccc2)c2ccccc2)c1)[C@H](CO)Cc1ccccc1 | 

Source: ChEMBL document CHEMBL3085758, “A stereoselective approach to peptidomimetic BACE1 inhibitors” (Eur J Med Chem, 2013)
